According to ChEMBL document CHEMBL6078712, “Triterpenoid phthalimides as selective anti-cancer agents targeting mitochondrial apoptosis” (Eur J Med Chem, 2025):

Columns and labels:
CCRF-CEM = experiment: Cytotoxicity against human CCRF-CEM cells assessed as inhibition of cell growth incubated for 72 hrs by MTS assay; format: functional, cell-based
Summary of the method: (§1)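 MTS assay on eight human cancer lines and two non-tumour fibroblast lines. IC50 is the concentration that inhibits cell growth by 50 %. SD typically up to 15 % of the mean.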

CEM-DNR = experiment: Cytotoxicity against human CEM-DNR cells assessed as inhibition of cell growth incubated for 72 hrs by MTS assay; format: functional, cell-based; summary of the method: as §1
HCT-116 = experiment: Cytotoxicity against human HCT-116 cells assessed as inhibition of cell growth incubated for 72 hrs by MTS assay; format: functional, cell-based; details: HCT-116, 72 h; summary of the method: as §1
HCT 116 TP53(-/-) = experiment: Cytotoxicity against human HCT116-p53-null cells assessed as inhibition of cell growth incubated for 72 hrs by MTS assay; format: functional, cell-based; summary of the method: as §1
K562 = experiment: Cytotoxicity against human K562 cells assessed as inhibition of cell growth incubated for 72 hrs by MTS assay; format: functional, cell-based; details: K562, 72 h; summary of the method: as §1
[1] = Cytotoxicity against human K562-Tax cells assessed as inhibition of cell growth incubated for 72 hrs by MTS assay; format: functional, cell-based; summary of the method: as §1
A549 = experiment: Cytotoxicity against human A549 cells assessed as inhibition of cell growth incubated for 72 hrs by MTS assay; format: functional, cell-based; details: A549, 72 h; summary of the method: as §1
U2OS = experiment: Cytotoxicity against human U2OS cells assessed as inhibition of cell growth incubated for 72 hrs by MTS assay; format: functional, cell-based; summary of the method: as §1
[2] = Cytotoxicity against human BJ cells assessed as inhibition of cell growth incubated for 72 hrs by MTS assay; format: toxicity, cell-based; summary of the method: as §1
[3] = Cytotoxicity against human MRC5 cells assessed as inhibition of cell growth incubated for 72 hrs by MTS assay; format: toxicity, cell-based; summary of the method: as §1

SMILES	IC50 (CCRF-CEM) [µM]	IC50 (CEM-DNR) [µM]	IC50 (HCT-116) [µM]	IC50 (HCT 116 TP53(-/-)) [µM]	IC50 (K562) [µM]	IC50 [1] [µM]	IC50 (A549) [µM]	IC50 (U2OS) [µM]	IC50 at 72 h [2] [µM]	IC50 at 72 h [3] [µM]
CC1(C)[C@@H](O)CC[C@]2(C)[C@H]3CC[C@@H]4[C@H]5[C@H](c6ccc7c(c6)C(=O)N(c6ccccc6)C7=O)CC[C@]5(C(=O)O)CC[C@@]4(C)[C@]3(C)CC[C@@H]12	7.93	19.9	31.1	37.8	> 50	14.3	34.2	24.9	> 50	31
Cc1cc([C@@H]2CC[C@]3(C(=O)O)CC[C@]4(C)[C@H](CC[C@@H]5[C@@]6(C)CC[C@H](O)C(C)(C)[C@@H]6CC[C@]54C)[C@@H]23)cc2c1C(=O)NC2=O	7.97	8.76	25.9	27.2	> 50	7.2	> 50	24.8	> 50	34.3
CC1(C)[C@@H](O)CC[C@]2(C)[C@H]3CC[C@@H]4[C@H]5[C@H](c6ccc(C#N)c(C#N)c6)CC[C@]5(C(=O)O)CC[C@@]4(C)[C@]3(C)CC[C@@H]12	5.9	5.23	23.7	31.8	30	5.08	19.9	20	35.5	25.3
COC(=O)c1cc([C@@H]2CC[C@]3(CO)CC[C@]4(C)[C@H](CC[C@@H]5[C@@]6(C)CC[C@H](O)C(C)(C)[C@@H]6CC[C@]54C)[C@@H]23)cc(-c2ccccc2)c1C(=O)OC	> 50	> 50	> 50	> 50	> 50	> 50	> 50	> 50	> 50	> 50
CC1(C)[C@@H](O)CC[C@]2(C)[C@H]3CC[C@@H]4[C@H]5[C@H](c6cc7c(c(-c8ccccc8)c6)C(=O)NC7=O)CC[C@]5(C(=O)O)CC[C@@]4(C)[C@]3(C)CC[C@@H]12	7.18	9.65	7.22	7.43	7.58	10.4	6.39	9.82	34.5	32.4
CC1(C)[C@@H](O)CC[C@]2(C)[C@H]3CC[C@@H]4[C@H]5[C@H](c6ccc7c(c6)C(=O)NC7=O)CC[C@]5(C(=O)O)CC[C@@]4(C)[C@]3(C)CC[C@@H]12	26.3	20.7	31.1	34.9	35.3	17.3	26.6	38.5	> 50	> 50
CC(=O)O[C@H]1CC[C@]2(C)[C@H]3CC[C@@H]4[C@H]5[C@H](c6cc7c(c(-c8ccccc8)c6)C(=O)NC7=O)CC[C@]5(CO)CC[C@@]4(C)[C@]3(C)CC[C@H]2C1(C)C	> 50	> 50	> 50	> 50	> 50	> 50	> 50	> 50	> 50	> 50
CC1(C)[C@@H](O)CC[C@]2(C)[C@H]3CC[C@@H]4[C@H]5[C@H](c6ccc(C(=O)O)c(C(=O)O)c6)CC[C@]5(C(=O)O)CC[C@@]4(C)[C@]3(C)CC[C@@H]12	> 50	> 50	> 50	> 50	> 50	> 50	> 50	> 50	> 50	> 50
CC(=O)O[C@H]1CC[C@]2(C)[C@H]3CC[C@@H]4[C@H]5[C@H](c6ccc7c(c6)C(=O)NC7=O)CC[C@]5(CO)CC[C@@]4(C)[C@]3(C)CC[C@H]2C1(C)C	14	9.21	19.7	21.8	36	7.43	> 50	34.5	> 50	28.5
COC(=O)c1cc([C@@H]2CC[C@]3(C(=O)O)CC[C@]4(C)[C@H](CC[C@@H]5[C@@]6(C)CC[C@H](O)C(C)(C)[C@@H]6CC[C@]54C)[C@@H]23)cc(C)c1C(=O)OC	14	6.78	16.3	16.1	12.1	7.21	10.4	19	33	32.4
COC(=O)c1cc([C@@H]2CC[C@]3(C(=O)O)CC[C@]4(C)[C@H](CC[C@@H]5[C@@]6(C)CC[C@H](O)C(C)(C)[C@@H]6CC[C@]54C)[C@@H]23)cc(-c2ccccc2)c1C(=O)OC	6.3	4.85	5.46	6.17	6.12	4.36	4.44	9.94	36.3	30.2
CC1(C)[C@@H](O)CC[C@]2(C)[C@H]3CC[C@@H]4[C@H]5[C@H](c6cc(C#N)c(C#N)c(-c7ccccc7)c6)CC[C@]5(C(=O)O)CC[C@@]4(C)[C@]3(C)CC[C@@H]12	5.99	13.7	26	31.6	27.8	7	20.7	19.2	36.2	25.7
CC(=O)Nc1ccc(N2C(=O)c3cc([C@@H]4CC[C@]5(C(=O)O)CC[C@]6(C)[C@H](CC[C@@H]7[C@@]8(C)CC[C@H](OC(C)=O)C(C)(C)[C@@H]8CC[C@]76C)[C@@H]45)cc(-c4ccccc4)c3C2=O)cc1	8.08	> 50	16.8	28.4	27.9	> 50	34.6	18.8	> 50	33.7
CC1(C)[C@@H](O)CC[C@]2(C)[C@H]3CC[C@@H]4[C@H]5[C@H](c6ccc7c(c6)C(=O)N(c6ccc(C#N)cc6)C7=O)CC[C@]5(C(=O)O)CC[C@@]4(C)[C@]3(C)CC[C@@H]12	19.8	27.3	> 50	> 50	> 50	12.7	> 50	> 50	> 50	> 50
COC(=O)c1ccc([C@@H]2CC[C@]3(C(=O)O)CC[C@]4(C)[C@H](CC[C@@H]5[C@@]6(C)CC[C@H](O)C(C)(C)[C@@H]6CC[C@]54C)[C@@H]23)cc1C(=O)OC	14.1	11.5	16.6	16.2	13.8	11.5	11.1	19.6	31.1	25.3
